Series [1] in a line: In vivo biodistribution and clearance by real-time NIR fluorescence imaging. The settings on record: CD-1 mice, 10 nmol intravenously, imaging over 4 h. In outline: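 Male CD-1 mice (~25 g) were anesthetised with ketamine 100 mg/kg and xylazine 10 mg/kg i.p., then given 10 nmol of test fluorophore intravenously. Real-time FLARE imaging used 760 nm excitation at 11 mW/cm2 with white light (400–650 nm). Colour and NIR images were acquired together at up to 15 Hz. Resected organs were also imaged. Exposure and normalisation were held constant.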

Series [2] is classed as in vivo. The settings on record: CD-1 mice, 10 nmol intravenously, 4 h postinjection, N = 5. The method in brief:
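Anesthetised male CD-1 mice (~25 g; ketamine/xylazine i.p.) received test fluorophore intravenously. After 4 h of imaging, urine was collected from the bladder. Urine volume and optical absorbance were measured to estimate the amount of injected dye excreted.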

The nature of series [3]: Optical stability in serum. In kind it is in vitro ADME, fetal bovine serum. The note with it: 100% FBS, pH 7.4, 37 °C, 24 h.
Series [4] in a line: Optical properties in 100% FBS. In kind it is physicochemical. The settings on record: pH 7.4, 37 °C. In outline: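 Absorbance (200–1100 nm) and fluorescence (350–1000 nm) spectra were recorded for 1 µM test dye in 100% FBS, pH 7.4, using fibre-optic spectrometers. Excitation was 8 mW from a 655 or 765 nm laser diode, chosen by structure. Quantum yield was calibrated against oxazine 725 in ethylene glycol (QY 19%) and ICG in DMSO (QY 13%), with absorbance matched at 655 and 765 nm.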

For `Br.Br.CC1(C)C(/C=C/C2=C(Sc3ccc(C(=O)O)cc3)C(=C/C=C3/N(CCC[N+](C)(C)C)c4ccc(S(=O)(=O)[O-])cc4C3(C)C)/CCC2)=[N+](CCC[N+](C)(C)C)c2ccc(S(=O)(=O)[O-])cc21.[Br-]` [compound 8, Mono(2-((E)-2-((E)-2-((4-carboxyphenyl)thio)-3-((E)-2-(3,3-dimethyl-5-sulfonato-1-(3-(trimethylammonio)propyl)indolin-2-ylidene)ethylidene)cyclohex-1-en-1-yl)vinyl)-3,3-dimethyl-1-(3-(trimethylammonio)propyl)-3H-indol-1-ium-5-sulfonate) Tribromide], in series [1], the uptake in liver result is “weak uptake in liver”. As for `CC1(C)C(/C=C/C=C/C=C/C=C2\N(CCCCS(=O)(=O)O)c3ccc4ccccc4c3C2(C)C)=[N+](CCCCS(=O)(=O)[O-])c2ccc3ccccc3c21` [ICG, indocyanine green], in series [2], the “Renal excretion amount in urine” value is 3 % ID. In the case of “Mono(2-((E)-2-((E)-2-((4-(carboxymethyl)phenyl)thio)-3-((E)-2-(3,3-dimethyl-5-sulfonato-1-(3-(trimethylammonio)propyl)indolin-2-ylidene)ethylidene)cyclohex-1-en-1-yl)vinyl)-3,3-dimethyl-1-(3-(trimethylammonio)propyl)-3H-indol-1-ium-5-sulfonate) Tribromide [compound 9]”, the uptake in liver result in series [1] is on record as “weak uptake in liver”. Further, in series [3], the “Optical stability in serum” value is “increased stability”. As to “Mono(2-((E)-2-((E)-2-((4-(aminomethyl)phenyl)thio)-3-((E)-2-(3,3-dimethyl-5-sulfonato-1-(3-(trimethylammonio)propyl)indolin-2-ylidene)ethylidene)cyclohex-1-en-1-yl)vinyl)-3,3-dimethyl-1-(3-(trimethylammonio)propyl)-3H-indol-1-ium-5-sulfonate) Tribromide [compound 11]”, in series [3], the “Optical stability in serum” value is reported as “increased stability”. Turning to `Br.Br.CC1(C)C(/C=C/C2=C(Oc3ccc(CCN)cc3)C(=C/C=C3/N(CCC[N+](C)(C)C)c4ccc(S(=O)(=O)[O-])cc4C3(C)C)/CCC2)=[N+](CCC[N+](C)(C)C)c2ccc(S(=O)(=O)[O-])cc21.[Br-]` [compound 4, Mono(2-((E)-2-((E)-2-(4-(2-aminoethyl)phenoxy)-3-((E)-2-(3,3-dimethyl-5-sulfonato-1-(3-(trimethylammonio)propyl)-indolin-2-ylidene)ethylidene)cyclohex-1-en-1-yl)vinyl)-3,3-dimethyl-1-(3-(trimethylammonio)propyl)-3H-indol-1-ium-5-sulfonate) Tribromide], in series [4], the molar extinction coefficient entry was “highest” and the quantum yield entry was “highest”. For the same compound, the “Optical stability in serum” value in series [3] was “least stable”.

(Values after publication PMC4388048 (Journal of medicinal chemistry, 2015).)
